According to ChEMBL document CHEMBL3580554, “Design, synthesis, and anticonvulsant activity of new hybrid compounds derived from 2-(2,5-dioxopyrrolidin-1-yl)propanamides and 2-(2,5-dioxopyrrolidin-1-yl)butanamides” (J Med Chem, 2015):

Columns and labels:
[1] = test system: Mus musculus; experiment: Anticonvulsant activity in Swiss mouse assessed as protection against seizures at 300 mg/kg, ip dosed 0.5 hrs before pentylenetetrazole challenge by subcutaneous pentylenetetrazole seizure test; assay type: functional
Summary of the method: (§1)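 Mice were dosed i.p. at a fixed 300 or 100 mg/kg (6 Hz: 100 mg/kg only). Protection was then scored against MES, sc PTZ or 6 Hz seizures at pretreatment times of 0.25, 0.5, 1 and 2 h. Groups were four mice, scored as number protected / number tested. This also gives the time course and time of peak effect.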

[2] = test system: Mus musculus; experiment: Anticonvulsant activity in Swiss mouse assessed as protection against seizures at 300 mg/kg, ip dosed 0.5 hrs before initiation of maximal electroconvulsions by maximal electroshock test; assay type: functional; summary of the method: as §1
[3] = test system: Liver microsome; experiment: Drug metabolism in human liver microsomes assessed as metabolite M4 formation at 50 uM in presence of NADPH regeneration system pre-incubated at 37 degC for 5 min and measured 2 hrs after post NADPH system addition by UPLC and LC-MS/MS method; assay type: ADME
Summary of the method: (§2)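 The compound was incubated 2 h with human liver microsomes. Metabolites were detected by full-scan chromatogram and identified by LC/MS from their [M+H]+ molecular masses.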

[4] = biological target: CYP3A4 (Homo sapiens, UniProt P08684); experiment: Inhibition of human recombinant CYP3A4 assessed as remaining enzyme activity by measuring conversion of luciferin-PPXE into D-luciferin at 25 uM by luminescence CYP3A4 P450-Glo assay relative to untreated control; assay type: ADME; details: recombinant CYP3A4, probe luciferin-PPXE, read-out: Activity
[5] = test system: Mus musculus; experiment: Anticonvulsant activity in ip dosed Swiss mouse assessed as protection against seizures measured at 1 hr of time to peak effect by 6 Hz test by 6 Hz psychomotor seizure test; assay type: functional
[6] = test system: Mus musculus; experiment: Anticonvulsant activity in Swiss mouse assessed as protection against seizures at 100 mg/kg, ip dosed 0.25 hrs before pentylenetetrazole challenge by subcutaneous pentylenetetrazole seizure test; assay type: functional; summary of the method: as §1
[7] = test system: Liver microsome; experiment: Drug metabolism in human liver microsomes assessed as metabolite M3 formation at 50 uM in presence of NADPH regeneration system pre-incubated at 37 degC for 5 min and measured 2 hrs after post NADPH system addition by UPLC and LC-MS/MS method; assay type: ADME; summary of the method: as §2
[8] = test system: Mus musculus; experiment: Anticonvulsant activity in Swiss mouse assessed as protection against seizures at 300 mg/kg, ip dosed 0.25 hrs before pentylenetetrazole challenge by subcutaneous pentylenetetrazole seizure test; assay type: functional; summary of the method: as §1
[9] = test system: Mus musculus; experiment: Anticonvulsant activity in ip dosed Swiss mouse assessed as protection against seizures measured at 0.5 hrs of time to peak effect by 6 Hz test by 6 Hz psychomotor seizure test; assay type: functional
Summary of the method: (§3)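 Median effective doses (ED50, mg/kg) were determined i.p. in mice at the time of peak effect in the MES, sc PTZ or 6 Hz tests. Only compounds giving at least 50% protection at 100 mg/kg in that test were taken forward.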

[10] = test system: Mus musculus; experiment: Anticonvulsant activity in Swiss mouse assessed as protection against seizures at 100 mg/kg, ip dosed 1 hr before pentylenetetrazole challenge by subcutaneous pentylenetetrazole seizure test; assay type: functional; summary of the method: as §1
[11] = organism: Rattus norvegicus; experiment: Inhibition of [3H]BTX binding to sodium channel site 2 in rat cerebral cortex synaptosomes at 10 uM incubated for 60 mins by scintillation counting based radioligand displacement assay; assay type: subcellular
Summary of the method: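 Synaptoneurosomal preparations from rat cerebral cortex were used. The read-out was inhibition of specific [3H]BTX binding to the voltage-sensitive sodium channel (site 2), expressed as % inhibition of control specific binding. Compounds were tested at 1, 10, 100 and 500 μM. Inhibition above 50% was taken as significant.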

[12] = test system: Mus musculus; experiment: Anticonvulsant activity in Swiss mouse assessed as protection against seizures at 100 mg/kg, ip dosed 0.5 hrs before initiation of maximal electroconvulsions by maximal electroshock test; assay type: functional; summary of the method: as §1
[13] = Toxicity against HEK293 cells assessed as reduction in cell viability after 48 hrs by EZ4U label based assay; details: human
Summary of the method: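 HEK-293 human embryonic kidney cells were incubated with compound for 48 h and viability was then measured. Doxorubicin served as standard.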

[14] = organism: Rattus norvegicus; experiment: Inhibition of [125I]omega-conotoxin GVIA binding to N-type calcium channel in rat cerebral cortex synaptosomes at 100 uM incubated for 30 mins by scintillation counting based radioligand displacement assay; assay type: subcellular
[15] = test system: Mus musculus; experiment: Anticonvulsant activity in Swiss mouse assessed as protection against seizures at 300 mg/kg, ip dosed 2 hrs before pentylenetetrazole challenge by subcutaneous pentylenetetrazole seizure test; assay type: functional; summary of the method: as §1
[16] = test system: Mus musculus; experiment: Anticonvulsant activity in ip dosed Swiss mouse assessed as protection against seizures measured at 0.5 hrs of time to peak effect by maximal electroshock test; assay type: functional; summary of the method: as §3
[17] = Toxicity in ip dosed Swiss mouse assessed as induction of motor performance impairment measured within 60 seconds measured at 1 hr of time to peak effect by Chimney test; assay type: organism-based; details: in vivo
Summary of the method: (§4)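 Neurotoxicity (TD50) estimated in mice i.p. by chimney test for motor coordination impairment; protective index calculated as TD50/ED50 for each seizure model.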

[18] = test system: Mus musculus; experiment: Anticonvulsant activity in Swiss mouse assessed as protection against seizures at 300 mg/kg, ip dosed 1 hr before pentylenetetrazole challenge by subcutaneous pentylenetetrazole seizure test; assay type: functional; summary of the method: as §1
[19] = Ratio of IC50 for test compound to IC50 for doxorubicin against HEK293 cells assessed as reduction in cell viability after 48 hrs by EZ4U label based assay; details: human, read-out: Ratio IC50
[20] = organism: Mus musculus; experiment: Protective index, ratio of neurotoxic TD50 in Swiss mouse by Chimney test to anticonvulsant ED50 in Swiss mouse measured at 0.5 hrs of time to peak effect by maximal electroshock test
Summary of the method: (§5)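 Protective index was calculated as TD50 (chimney test, mouse, i.p.) divided by ED50 from the matching MES, sc PTZ or 6 Hz test, both taken at the time of peak effect.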

[21] = test system: Mus musculus; experiment: Anticonvulsant activity in ip dosed Swiss mouse assessed as protection against seizures measured at 1 hr of time to peak effect by maximal electroshock test; assay type: functional
[22] = Protective index, ratio of neurotoxic TD50 in Swiss mouse by Chimney test to anticonvulsant ED50 in Swiss mouse measured at 1 hr of time to peak effect by 6 Hz test by 6 Hz psychomotor seizure test; assay type: toxicity; details: in vivo, read-out: Ratio TD50/ED50; summary of the method: as §4
[23] = test system: Mus musculus; experiment: Anticonvulsant activity in ip dosed Swiss mouse assessed as protection against seizures measured at 0.5 hrs of time to peak effect by subcutaneous pentylenetetrazole seizure test; assay type: functional; summary of the method: as §3
[24] = test system: Mus musculus; experiment: Anticonvulsant activity in Swiss mouse assessed as protection against seizures at 100 mg/kg, ip dosed 2 hrs before initiation of maximal electroconvulsions by maximal electroshock test; assay type: functional; summary of the method: as §1
[25] = test system: Mus musculus; experiment: Anticonvulsant activity in Swiss mouse assessed as protection against seizures at 300 mg/kg, ip dosed 2 hrs before initiation of maximal electroconvulsions by maximal electroshock test; assay type: functional; summary of the method: as §1
[26] = test system: Mus musculus; experiment: Protective index, ratio of neurotoxic TD50 in Swiss mouse by Chimney test to anticonvulsant ED50 in Swiss mouse measured at 1 hr of time to peak effect by subcutaneous pentylenetetrazole seizure test; assay type: functional; summary of the method: as §5
[27] = test system: Mus musculus; experiment: Anticonvulsant activity in Swiss mouse assessed as protection against seizures at 100 mg/kg, ip dosed 2 hrs before pentylenetetrazole challenge by subcutaneous pentylenetetrazole seizure test; assay type: functional; summary of the method: as §1

CYP3A4, sequence (P08684 whole entry): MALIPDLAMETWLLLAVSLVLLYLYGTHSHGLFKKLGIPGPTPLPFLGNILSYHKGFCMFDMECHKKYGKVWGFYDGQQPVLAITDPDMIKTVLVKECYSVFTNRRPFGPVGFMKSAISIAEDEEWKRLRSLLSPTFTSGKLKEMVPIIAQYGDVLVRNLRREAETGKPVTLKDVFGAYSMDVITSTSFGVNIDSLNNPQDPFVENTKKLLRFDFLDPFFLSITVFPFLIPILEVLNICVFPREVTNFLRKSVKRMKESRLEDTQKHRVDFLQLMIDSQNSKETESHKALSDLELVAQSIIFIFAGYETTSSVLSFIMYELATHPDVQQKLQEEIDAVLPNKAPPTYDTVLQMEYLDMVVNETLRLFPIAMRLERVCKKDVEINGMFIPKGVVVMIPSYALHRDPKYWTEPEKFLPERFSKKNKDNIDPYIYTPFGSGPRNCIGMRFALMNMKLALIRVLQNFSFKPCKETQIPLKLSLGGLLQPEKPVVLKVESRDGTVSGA

## CC(C(=O)N1CCN(c2cccc(C(F)(F)F)c2)CC1)N1C(=O)CCC1=O (racemic)
[1]
  Activity: 100%
[2]
  Activity: 100%
[3]
  Drug metabolism: metabolite_detected
[4]
  activity at 25 µM: 68.4%
[5]
  ED50: 35 mg/kg
[6]
  Activity: 50%
[7]
  Drug metabolism: metabolite_detected
[8]
  Activity: 100%
[9]
  ED50: 21 mg/kg
[10]
  Activity: 75%
[11]
  inhibition: 12.2%
[12]
  Activity: 75%
[13]
  IC50 at 48 h: 50.7 µM
[14]
  inhibition: 13.9%
[15]
  Activity: 100%
[16]
  ED50: 88.4 mg/kg
[17]
  TD50 at 1 h: 824 mg/kg
[18]
  Activity: 100%
[19]
  selectivity ratio at 48 h: 100
[20]
  Ratio TD50/ED50: >16.97
[21]
  ED50: 85.1 mg/kg
[22]
  selectivity ratio at 1 h: 23.5
[23]
  ED50: 59.9 mg/kg
[24]
  Activity: 0%
[25]
  Activity: 100%
[26]
  Ratio TD50/ED50: 9.28
[27]
  Activity: 75%
